≈ marks a conversion by molar mass, not a printed value.
Columns and labels:
Assay type in all cases: functional
[1] = species on record: Mus musculus; assay: Half-maximal response in vitro using peritoneal exudate cells from Propionibacterium acnes-primed mice; conditions: read-out: ED50 (the source's name)
[2] = species on record: Oryctolagus cuniculus; assay: Minimum pyrogenic dose was determined for Febrile response in a standard 3-rabbit USP pyrogen test by injecting compound in the marginal ear vein
In short: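 Test article dissolved in EtOH, then diluted with D5W to the desired concentrations just before injection. The minimal pyrogenic dose is the dose at which the summed temperature rise over the three rabbits reaches at least 1.2 °C.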

[3] = species on record: Mus musculus; assay: Ability to enhance antibody response to tetanus toxoid vaccine, IgG1
In short: (§1)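 Mice were immunized with tetanus toxoid in an oil-water emulsion with test article, then boosted 21 days after the primary dose. Serum was taken 14 days after the second injection and assayed by ELISA. Values are test titers divided by the titer of controls given oil-water vehicle with tetanus toxoid only.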

[4] = species on record: Mus musculus; assay: Ability to enhance antibody response to tetanus toxoid vaccine, IgG2a; in short: as §1
[5] = species on record: Mus musculus; assay: Ability to enhance antibody response to tetanus toxoid vaccine, IgG2b; in short: as §1
[6] = species on record: Mus musculus; assay: Ability to enhance antibody response to tetanus toxoid vaccine, total Immunoglobulin (Ig); in short: as §1
[7] = species on record: Mus musculus; assay: Percent of cytotoxicity was determined for augment vaccine-induced CTL's against EG.7-ova target cells in two separate murine models
In short: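 C57BL/6 (H-2b) mice, 6 per group, were immunized on days 0 and 14 with a 2.5% oil-water emulsion containing 25 µg ovalbumin plus test article. On day 21, spleens were tested for ovalbumin-specific CTL against 51Cr-labeled E.G7-ova target cells, an ovalbumin-transfected line. Read-out was percent specific lysis.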

[8] = species on record: Homo sapiens; assay: Relative ex vivo induction of TNF-alpha in human whole blood stimulated with 10 ug/mL
In short: (§2)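 Human whole blood was stimulated with sample, and cell-associated TNF-α and IL-1β were measured by sandwich ELISA. Relative induction below 0.05 was scored as not detected.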

[9] = species on record: Homo sapiens; assay: Relative ex vivo induction of IL1-beta in human whole blood stimulated with 10 ug/mL; in short: as §2

CCCCCCCCCCCCCC(=O)O[C@H](CCCCCCCCCCC)CC(=O)NCCCCCCO[C@@H]1OC(CO)[C@H](OP(=O)(O)O)C(OC(=O)C[C@@H](CCCCCCCCCCC)OC(=O)CCCCCCCCCCCCC)[C@@H]1NC(=O)C[C@@H](CCCCCCCCCCC)OC(=O)CCCCCCCCCCCCC (some centres undefined)
EC50 [1]: 160 ng/mL (≈ 95.9 nM)
Dose [2]: >10 µg/kg

CCCCCCCCCCCCCC(=O)O[C@H](CCCCCCCCCCC)CC(=O)N[C@@H](CO)CO[C@@H]1OC(CO)[C@H](OP(=O)(O)O)C(OC(=O)C[C@@H](CCCCCCCCCCC)OC(=O)CCCCCCCCCCCCC)[C@@H]1NC(=O)C[C@@H](CCCCCCCCCCC)OC(=O)CCCCCCCCCCCCC (some centres undefined)
EC50 [1]: 150 ng/mL (≈ 91.3 nM)
Response [3]: 3.4
Response [4]: 3.8
Response [5]: 2.4
Response [6]: 4
Cytotoxicity [7]: 34%
Dose [2]: >10 µg/kg

CCCCCCCCCCC[C@H](CC(=O)NC(CO[C@@H]1OC(CO)[C@H](OP(=O)(O)O)C(OC(=O)C[C@@H](CCCCCCCCCCC)OC(=O)CCCCC)[C@@H]1NC(=O)C[C@@H](CCCCCCCCCCC)OC(=O)CCCCC)C(=O)O)OC(=O)CCCCC (some centres undefined)
EC50 [1]: > 10000 ng/mL
Response [3]: 1.3
Response [4]: 0.3
Response [5]: 0.9
Response [6]: 1.1
Dose [2]: <2.5 µg/kg

CCCCCCCCCCC[C@H](CC(=O)NC(CO[C@@H]1OC(CO)[C@H](OP(=O)(O)O)C(OC(=O)C[C@@H](CCCCCCCCCCC)OC(=O)CCCCCCCCC)[C@@H]1NC(=O)C[C@@H](CCCCCCCCCCC)OC(=O)CCCCCCCCC)C(N)=O)OC(=O)CCCCCCCCC (some centres undefined)
Cytokine induction [8]: 3.5
Cytokine induction [9]: 6.2
EC50 [1]: 0.3 ng/mL (≈ 0.202 nM)
Response [3]: 2.6
Response [4]: 1.7
Response [5]: 3.3
Response [6]: 8.9
Cytotoxicity [7]: 65%
Dose [2]: 10 µg/kg

CCCCCCCCCCCCCCCC(=O)O[C@H](CCCCCCCCCCC)CC(=O)N[C@H]1[C@@H](O)[C@H](O)[C@H](CO[C@@H]2O[C@@H](CO)[C@@H](OP(=O)(O)O)[C@H](OC(=O)C[C@@H](CCCCCCCCCCC)OC(=O)CCCCCCCCCCCCC)[C@@H]2NC(=O)C[C@@H](CCCCCCCCCCC)OC(=O)CCCCCCCCCCC)O[C@H]1O
Cytokine induction [8]: 1.2
Cytokine induction [9]: 0.7
EC50 [1]: 14 ng/mL (≈ 8.09 nM)
Cytotoxicity [7]: 31%
Dose [2]: 10 µg/kg

CCCCCCCCCCCC(=O)O[C@H](CCCCCCCCCCC)CC(=O)NC(CO[C@@H]1OC(CO)[C@H](OP(=O)(O)O)C(OC(=O)C[C@@H](CCCCCCCCCCC)OC(=O)CCCCCCCCCCC)[C@@H]1NC(=O)C[C@@H](CCCCCCCCCCC)OC(=O)CCCCCCCCCCC)C(=O)O (some centres undefined)
Cytokine induction [8]: 3.6
Cytokine induction [9]: 2
EC50 [1]: 0.9 ng/mL (≈ 0.572 nM)
Dose [2]: <2.5 µg/kg

CCCCCCCCCCC[C@H](CC(=O)NC(CO[C@@H]1OC(CO)[C@H](OP(=O)(O)O)C(OC(=O)C[C@@H](CCCCCCCCCCC)OC(=O)CCCCCCC)[C@@H]1NC(=O)C[C@@H](CCCCCCCCCCC)OC(=O)CCCCCCC)C(=O)O)OC(=O)CCCCCCC (some centres undefined)
EC50 [1]: 33 ng/mL (≈ 23.5 nM)
Dose [2]: <2.5 µg/kg

CCCCCCCCCCC[C@H](CC(=O)N[C@@H](CO[C@@H]1OC(CO)[C@H](OP(=O)(O)O)C(OC(=O)C[C@@H](CCCCCCCCCCC)OC(=O)CCCCCCCCC)[C@@H]1NC(=O)C[C@@H](CCCCCCCCCCC)OC(=O)CCCCCCCCC)C(=O)O)OC(=O)CCCCCCCCC (some centres undefined)
Cytokine induction [8]: >6
Cytokine induction [9]: 23
EC50 [1]: 0.06 ng/mL (≈ 0.0403 nM)
Response [3]: 4.2
Response [4]: 6.8
Response [5]: 2.8
Response [6]: 18.9
Cytotoxicity [7]: 58%
Dose [2]: <0.06 µg/kg

CCCCCCCCCCCCCC(=O)O[C@H](CCCCCCCCCCC)CC(=O)NC(CO[C@@H]1OC(CO)[C@H](OP(=O)(O)O)C(OC(=O)C[C@@H](CCCCCCCCCCC)OC(=O)CCCCCCCCCCCCC)[C@@H]1NC(=O)C[C@@H](CCCCCCCCCCC)OC(=O)CCCCCCCCCCCCC)C(=O)OC (some centres undefined)
Cytokine induction [8]: 1.1
Cytokine induction [9]: 1.1
EC50 [1]: 67 ng/mL (≈ 40.1 nM)
Dose [2]: 10 µg/kg

CCCCCCCCCCCCCC(=O)O[C@H](CCCCCCCCCCC)CC(=O)N[C@H](CO)CO[C@@H]1OC(CO)[C@H](OP(=O)(O)O)C(OC(=O)C[C@@H](CCCCCCCCCCC)OC(=O)CCCCCCCCCCCCC)[C@@H]1NC(=O)C[C@@H](CCCCCCCCCCC)OC(=O)CCCCCCCCCCCCC (some centres undefined)
Cytokine induction [8]: 3.5
Cytokine induction [9]: 4.9
EC50 [1]: 9 ng/mL (≈ 5.48 nM)
Response [3]: 2.2
Response [4]: 4.3
Response [5]: 1.6
Response [6]: 3.8
Cytotoxicity [7]: 21%
Dose [2]: 10 µg/kg

CCCCCCCCCCCCCC(=O)O[C@H](CCCCCCCCCCC)CC(=O)NCCO[C@@H]1OC(CO)[C@H](OP(=O)(O)O)C(OC(=O)C[C@@H](CCCCCCCCCCC)OC(=O)CCCCCCCCCCCCC)[C@@H]1NC(=O)C[C@@H](CCCCCCCCCCC)OC(=O)CCCCCCCCCCCCC (some centres undefined)
Cytokine induction [8]: 0.3
Cytokine induction [9]: 0.3
EC50 [1]: 100 ng/mL (≈ 62 nM)
Cytotoxicity [7]: 59%
Dose [2]: 10 µg/kg

CCCCCCCCCCCCCC(=O)O[C@H](CCCCCCCCCCC)CC(=O)NCCCCCCCCO[C@@H]1OC(CO)[C@H](OP(=O)(O)O)C(OC(=O)C[C@@H](CCCCCCCCCCC)OC(=O)CCCCCCCCCCCCC)[C@@H]1NC(=O)C[C@@H](CCCCCCCCCCC)OC(=O)CCCCCCCCCCCCC (some centres undefined)
EC50 [1]: > 10000 ng/mL
Dose [2]: >10 µg/kg

CCCCCCCCCCC[C@H](CC(=O)NC(CO[C@@H]1OC(CO)[C@H](OP(=O)(O)O)C(OC(=O)C[C@@H](CCCCCCCCCCC)OC(=O)CCCCC)[C@@H]1NC(=O)C[C@@H](CCCCCCCCCCC)OC(=O)CCCCC)C(N)=O)OC(=O)CCCCC (some centres undefined)
EC50 [1]: > 10000 ng/mL
Dose [2]: >10 µg/kg

CCCCCCCCCCCCCC(=O)O[C@H](CCCCCCCCCCC)CC(=O)NCCCCO[C@@H]1OC(CO)[C@H](OP(=O)(O)O)C(OC(=O)C[C@@H](CCCCCCCCCCC)OC(=O)CCCCCCCCCCCCC)[C@@H]1NC(=O)C[C@@H](CCCCCCCCCCC)OC(=O)CCCCCCCCCCCCC (some centres undefined)
Cytokine induction [8]: 1
Cytokine induction [9]: 0.3
EC50 [1]: 51 ng/mL (≈ 31.1 nM)
Cytotoxicity [7]: 58%
Dose [2]: 10 µg/kg

CCCCCCCCCCC[C@H](CC(=O)NCCO[C@@H]1OC(CO)[C@H](OP(=O)(O)O)C(OC(=O)C[C@@H](CCCCCCCCCCC)OC(=O)CCCCC)[C@@H]1NC(=O)C[C@@H](CCCCCCCCCCC)OC(=O)CCCCC)OC(=O)CCCCC (some centres undefined)
EC50 [1]: > 10000 ng/mL
Dose [2]: 10 µg/kg

CCCCCCCCCCCCCC(=O)O[C@H](CCCCCCCCCCC)CC(=O)NC(CO[C@@H]1OC(CO)[C@H](OP(=O)(O)O)C(OC(=O)C[C@@H](CCCCCCCCCCC)OC(=O)CCCCCCCCCCCCC)[C@@H]1NC(=O)C[C@@H](CCCCCCCCCCC)OC(=O)CCCCCCCCCCCCC)C(=O)O (some centres undefined)
Cytokine induction [8]: 1.7
Cytokine induction [9]: 4.8
EC50 [1]: 3 ng/mL (≈ 1.81 nM)
Response [3]: 1.9
Response [4]: 2.1
Response [5]: 0.9
Response [6]: 3.6
Cytotoxicity [7]: 14%
Dose [2]: 0.6 µg/kg

CCCCCCCCCCCCCC(=O)O[C@H](CCCCCCCCCCC)CC(=O)NCCCO[C@@H]1OC(CO)[C@H](OP(=O)(O)O)C(OC(=O)C[C@@H](CCCCCCCCCCC)OC(=O)CCCCCCCCCCCCC)[C@@H]1NC(=O)C[C@@H](CCCCCCCCCCC)OC(=O)CCCCCCCCCCCCC (some centres undefined)
Cytokine induction [8]: 2.3
Cytokine induction [9]: 3.5
EC50 [1]: 8 ng/mL (≈ 4.92 nM)
Response [3]: 2.2
Response [4]: 5.8
Response [5]: 6.1
Response [6]: 4.7
Cytotoxicity [7]: 38%
Dose [2]: 10 µg/kg

CCCCCCCCCCC[C@H](CC(=O)N[C@H](CO[C@@H]1OC(CO)[C@H](OP(=O)(O)O)C(OC(=O)C[C@@H](CCCCCCCCCCC)OC(=O)CCCCCCCCC)[C@@H]1NC(=O)C[C@@H](CCCCCCCCCCC)OC(=O)CCCCCCCCC)C(=O)O)OC(=O)CCCCCCCCC (some centres undefined)
Cytokine induction [8]: 1.5
Cytokine induction [9]: 0.6
EC50 [1]: 0.3 ng/mL (≈ 0.202 nM)
Dose [2]: <2.5 µg/kg

CCCCCCCCCCCCCC(=O)O[C@H](CCCCCCCCCCC)CC(=O)NC(CO[C@@H]1OC(CO)[C@H](OP(=O)(O)O)C(OC(=O)C[C@@H](CCCCCCCCCCC)OC(=O)CCCCCCCCCCCCC)[C@@H]1NC(=O)C[C@@H](CCCCCCCCCCC)OC(=O)CCCCCCCCCCCCC)C(N)=O (some centres undefined)
Cytokine induction [8]: 1.1
Cytokine induction [9]: 0.9
EC50 [1]: 20 ng/mL (≈ 12.1 nM)
Dose [2]: 10 µg/kg

CCCCCCCCCCC[C@H](CC(=O)NCCO[C@@H]1OC(CO)[C@H](OP(=O)(O)O)C(OC(=O)C[C@@H](CCCCCCCCCCC)OC(=O)CCCCCCCCC)[C@@H]1NC(=O)C[C@@H](CCCCCCCCCCC)OC(=O)CCCCCCCCC)OC(=O)CCCCCCCCC (some centres undefined)
Cytokine induction [8]: 1.3
Cytokine induction [9]: 1.9
EC50 [1]: 0.5 ng/mL (≈ 0.346 nM)
Cytotoxicity [7]: 36%
Dose [2]: 10 µg/kg

— ChEMBL document CHEMBL1131828, “Synthesis and biological evaluation of a new class of vaccine adjuvants: aminoalkyl glucosaminide 4-phosphates (AGPs)” (1999)
